ChEMBL document CHEMBL1221374, “Synthesis, proapoptotic screening, and structure-activity relationships of novel aza-lupane triterpenoids” (Bioorg Med Chem Lett, 2010)

Experiments:
SK-MEL-2 = test: Cytotoxicity against human SK-MEL-2 cells after 72 hrs by MTS assay; format: functional, cell-based; conditions: SK-MEL-2, 72 h
In short: (§1)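 Cells (1 × 10^4/well) seeded the evening before. Compounds were taken from 10 mM DMSO stock into growth medium and tested at 2, 10, 25, 50 and 75 µM, four wells each, with DMSO-matched controls. Exposure was 72 h, then MTS reagent for 1.5-4 h at 37 °C, and formazan A490 was read against DMSO-treated cells. IC50 is the mean of four wells from one experiment, or of three experiments where stated.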

A-375 = test: Cytotoxicity against human A375 cells after 72 hrs by MTS assay; format: functional, cell-based; conditions: A-375, 72 h; in short: as §1
Daoy = test: Cytotoxicity against human DaOY cells after 72 hrs by MTS assay; format: functional, cell-based; in short: as §1
[1] = Cytotoxicity against human LN229 cells after 72 hrs by MTS assay; format: functional, cell-based; conditions: LN-229, 72 h; in short: as §1
HT-29 = test: Cytotoxicity against human HT-29 cells after 72 hrs by MTS assay; format: functional, cell-based; conditions: HT-29, 72 h; in short: as §1
MCF7 = test: Cytotoxicity against human MCF7 cells after 72 hrs by MTS assay; format: functional, cell-based; conditions: MCF7, 72 h; in short: as §1
OVCAR-3 = test: Cytotoxicity against human OVCAR-3 cells after 120 hrs by MTS assay; conditions: OVCAR-3, 120 h
SK-MEL-2 (Homo sapiens) [2] = test: Induction of apoptosis in human SK-MEL-2 cells assessed as necrotic cells at 7.5 uM after 16 hrs by annexin assay
SK-MEL-2 (Homo sapiens) [3] = test: Induction of apoptosis in human SK-MEL-2 cells assessed as apoptotic cells at 7.5 uM after 16 hrs by annexin assay

| Structure (SMILES) | IC50 (SK-MEL-2) [µM] | IC50 (A-375) [µM] | IC50 (Daoy) [µM] | IC50 [1] [µM] | IC50 (HT-29) [µM] | IC50 (MCF7) [µM] | IC50 (OVCAR-3) [µM] | Activity (SK-MEL-2 (Homo sapiens) [2]) [%] | Activity (SK-MEL-2 (Homo sapiens) [3]) [%] |
| --- | --- | --- | --- | --- | --- | --- | --- | --- | --- |
| C=C(CNCCO)[C@@H]1CC[C@]2(CO)CC[C@]3(C)[C@H](CC[C@@H]4[C@@]5(C)CCC(NCCc6ccc(O)cc6)C(C)(C)[C@@H]5CC[C@]43C)[C@@H]12 (some centres not stated) | 5 | 2 | < 2 | 14 | < 2 | 4 | 40 | < 15 | > 60 |
| C=C(CNCCc1ccc(O)cc1)[C@@H]1CC[C@]2(CO)CC[C@]3(C)[C@H](CC[C@@H]4[C@@]5(C)CCC(NCCO)C(C)(C)[C@@H]5CC[C@]43C)[C@@H]12 (some centres not stated) | 6 | 5 | 2 | 6 | 5 | 5 |  | < 15 | > 60 |
